Unmarked numbers belong to inactive results. Records with an inconclusive call do not appear. Active and inactive are the calls of the source.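 The calls were made as follows, unless noted: active = cell viability at or below a set limit in both duplicate runs, the limit being the all-compound median minus 4 SD (cut at about 23% in these data, passing the limit was not always enough); inconclusive = no clear call, values can overlap the other calls; inactive = the rest.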
Assays:
[1] = S. cerevisiae growth inhibition in permissive medium (OD615), pilot counter-assay for S. cerevisiae lifespan shortening project, permissive growth control (AID 705;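 active = growth inhibition above 25% in both replicates, a cutoff set 3 SD above the mean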); conditions: OD615, 24 h, at 10 µM, stronger effect = higher value
Procedure, shortened: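 Test system: Saccharomyces cerevisiae strain carrying genetically modified DeaD replicative-lifespan system; buffer or medium: SC raffinose/galactose permissive medium; dosing: one dose 10 µM, DMSO 0.25% final; times: 24 h exposure, 30 °C; measured by: OD at 615 nm; read-out basis: growth inhibition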

[2] = S. cerevisiae growth inhibition in restrictive medium, OD615, pilot screen, restrictive growth control, yeast lifespan reduction project (AID 706;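 active = growth inhibition above a set limit, 3 SD over mean compound inhibition, in both replicates, cut at about 43% in these data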;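 also: modified DeaD lifespan yeast strain shifted to restrictive glucose medium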); conditions: OD615, 48 h, at 10 µM, stronger effect = higher value
Procedure, shortened: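 material = engineered S. cerevisiae DeaD strain | buffer or medium = glucose-based CSMM-D restrictive medium | dosing = one concentration, 10 µM final, 0.25% DMSO | schedule = 4 h pre-growth plus 48 h compound exposure, 30 °C | detection = OD615 absorbance reading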

[3] = doxorubicin toxicity protection in MRP-1 cells – H69AR cells, CellTiter-Glo, duplicate, MRP-1 activator project, pilot screen (AID 807;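 active = viability increase at or above a cutoff of the median across tested compounds plus 3 SD, cut at about 8.5% in these data, passing the limit was not always enough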;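 also: compound pretreatment 18-22 h then 72 h combined with doxorubicin; 0% = doxorubicin alone and 100% = vehicle without doxorubicin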); conditions: H69AR viability with doxorubicin, CellTiter-Glo luminescence; at 10 µM; stronger effect = higher value
[4] = viability of HCT116 without oncogenic beta-catenin – human colon tumor cells, pilot screen (AID 823); conditions: HCT116 beta-catenin knockout viability, CellTiter-Glo, 60 h; at 10 µM; stronger effect = lower value;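 also: 0% = wells killed by 20 µM Hyamine and 100% = untreated DMSO cell wells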
[5] = viability of PTEN-null HCT116 cells – cell-based, HCT116 clonal line, CellTiter-Glo, pilot screen (AID 824;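 active = viability at or below 27.92% in each of two runs, the all-compound median minus 4 SD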;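 also: 0% = 20 µM Hyamine control and 100% = vehicle cell control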); conditions: HCT116 PTEN-deleted viability, 60 h, at 10 µM, stronger effect = lower value
[6] = RAM pathway blockade in budding yeast – dse1pr::URA3 reporter, 5-FOA selection, pilot screen (AID 869;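 active = inhibition over a set limit, the all-compound mean plus 3 SD, in both replicate runs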;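 also: 0% = DMSO wells with no growth and 100% = 10 µM 1-NA-PP1 with full growth; RAM network block rescues cells from 5-FOA so hits raise OD615 growth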); conditions: S. cerevisiae dse1pr::URA3 5-FOA growth, OD615, 2 d; at 10 µM; stronger effect = higher value; strain carries analog-sensitive mutant Cbk1 kinase
[7] = RAM signaling pathway blockade in yeast – S. cerevisiae, Pdr1DBD-CYC8 efflux-inhibited sensitized strain, primary screen (AID 1298;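 active = RAM network inhibition above 8.4% in each of two replicates, 3 SD over the compound average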;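 also: 0% = DMSO untreated cells without growth and 100% = 10 µM 1-NA-PP1 full growth; higher means more yeast growth rescued from 5-FOA killing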); conditions: S. cerevisiae cbk1-as DSE1-URA3 strain, 5-FOA growth OD615, 2 d; at 50 µM; stronger effect = higher value

SMILES | growth inhibition [1] | growth inhibition [2] | viability increase [3] | viability [4] | viability [5] | inhibition [6] | RAM network inhibition [7]
Cc1noc(C(=O)Nc2c(C)nn(Cc3ccccc3)c2C)c1Cl | -7.73% | 7.98% | 0.04% | 93.1% | 88.7% | 2.25% | 3.63%
CCOC(=O)C(C)n1cnc2c(nnn2-c2cccc(Cl)c2)c1=O (stereo not drawn) | -4.37% | -3.95% | 1.78% | 102% | 92.6% | 2.58% | 4.24%
CCOc1ccc(C(=O)Nc2cc(=O)n(C)c(=O)n2C)cc1 | -29.3% | -26.3% | -0.98% | 101% | 97.5% | 1.9% | 0.62%
C#CC(C)(C)NC(=O)CSc1nc2c(c(=O)n(C)c(=O)n2C)n1CCCC | -15.3% | -13.7% | 1.86% | 102% | 89.4% | 2.11% | 1.45%
CCn1c(C)nc2cc(S(=O)(=O)N3CCCC3)ccc21 | -1.56% | 11.8% | -1.11% | 94.3% | 88.6% | 0.805% | 2.71%
C=CCn1c(SCCCC)nc(O)cc1=O | 1.55% | 8.79% | -0.11% | 105% | 102% | 0.02% | -0.21%
O=C(COC(=O)c1ccc(S(=O)(=O)N2CCOCC2)cc1)NC1CCCCCC1 | -5.28% | -3.04% | 0.74% | 101% | 105% | 1.42% | 3.1%
COC(=O)C(C)n1cnc2c(nnn2-c2cccc(Cl)c2)c1=O (stereo not drawn) | -6.67% | 1.2% | 2.08% | 110% | 99% | 0.05% | 6.76%
CCCCOC(=O)c1ccc(NC(=O)CSCc2n[nH]c(=O)[nH]2)cc1 | -1.44% | -3.24% | 0.11% | 98.3% | 102% | 0.475% | 1.48%
COc1cccc(-c2nc(C(N)=O)c3[nH]c(=O)n(-c4cccc(Cl)c4)c3n2)c1OC | -21.4% | -28.5% | -4.45% | 75.5% | 72.5% | 4.14% | 3.65%
CCOC(=O)C(C(=O)OCC)c1cc(Br)c2noc3c2c1C(=O)c1ccccc1-3 | -15.6% | -3.25% | -8.25% | 1.06% (active) | 1.23% (active) | 1.65% | 1.87%
CC1CN(Cc2nc3c(c(=O)n(C)c(=O)n3C)n2Cc2ccc(Cl)cc2)CC(C)O1 (stereo not drawn) | -3.79% | 0.39% | -0.99% | 91.6% | 91.9% | 2.13% | 4.34%
CCCc1cc(C(=O)Nc2cccc(Cl)c2)no1 | -7.36% | -1.01% | 0.77% | 102% | 97.7% | 1.44% | -1.31%
COC(=O)C1C(O)=C(C(C)=N)C(=O)CC1(C)C (stereo not drawn) | -3.89% | 2.82% | -0.83% | 98.1% | 90.8% | -0.755% | 1.67%
CCOc1ccc(-n2c(Cc3cc(=O)[nH]c(=O)[nH]3)nnc2SCC(=O)NC2CCCC2)cc1 | -1.49% | 4.62% | -0.16% | 101% | 100% | -1.29% | -0.37%
Cc1cc(Cl)ccc1N=Cc1c(O)n(C)c(=O)n(C)c1=O | 1.62% | 1.2% | 2.36% | 106% | 105% | 0.11% | -1.25%
CCOC(=O)c1nnc2cc(-c3ccccc3)nn2c1C | 3.76% | 16% | 0.86% | 93.6% | 95.3% | 1.5% | 0.86%
Cc1cc(C)c(NC(=O)CN2CCN(C)CC2)c(C)c1 | -1.99% | 4.72% | -1.53% | 112% | 92.3% | 2.21% | 1.38%
CCOC(=O)C1=C(C)Nc2nc(C)nn2C1c1ccc(C)cc1 (stereo not drawn) | -0.5% | 7.16% | -1.84% | 100% | 97.8% | 1.9% | -0.2%
CCCC(=O)Nc1nc2ccc(OC)cc2s1 | -15.5% | -17.6% | 1.29% | 93.8% | 80.7% | 0.5% | 2.32%
Clc1ccc(C2CC(c3cccs3)n3ncnc3N2)cc1Cl (stereo not drawn) | -2.88% | 29.1% | -5.77% | 80.2% | 72.9% | 0.94% | -1.53%
Cc1nn2cc(-c3ccccc3)nc2s1 | -5.37% | -7.45% | -1.05% | 93.3% | 91.6% | 0.575% | 4.7%
CCc1ccccc1NC1c2ccccc2C(=O)N1c1cc(C)ccn1 (stereo not drawn) | -12.1% | -4.82% | -1.63% | 99.1% | 101% | 1.82% | 11.4%
COc1ccc(S(=O)(=O)NCc2ccccc2Cl)cc1OC | -5.85% | 2.66% | -1.42% | 102% | 96.1% | 1.98% | 2.86%
